Consider 4 compounds from ChEMBL document CHEMBL1671641, “1,5-benzodiazepines, a novel class of hepatitis C virus polymerase nonnucleoside inhibitors” (Antimicrob Agents Chemother, 2008).

Data set [1] relates to Hepatitis C virus. The experiment in a line: Antiviral activity against Hepatitis C virus infected in cells assessed as log reduction in viral RNA level from baseline at 4500 mg administered BID for 14 days by Replicon Assays. Format: functional, Hepacivirus hominis.
Data set [2] concerns Hepatitis C virus. The data set can be described thus: Inhibition of Hepatitis C virus 1b J4 recombinant NS5B Cdelta 21 RNA dependent RNA polymerase overexpressed in Escherichia coli BL21 (DE3) by RdRp primer-dependent transcription assay. Also noted: species or system Hepatitis C virus subtype 1b.
Data set [3] deals with Hepatitis C virus. The data set can be described thus: Non competitive inhibition of Hepatitis C virus 1b J4 recombinant NS5B Cdelta 21 RNA dependent RNA polymerase overexpressed in Escherichia coli BL21 (DE3) in presence of radiolabeled 20 nM GTP. Also noted: species or system Hepatitis C virus subtype 1b. The method, boiled down:
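Primer-dependent RdRp assay using purified C-terminally truncated NS5BΔ21 (genotype 1b J4) expressed in E. coli BL21(DE3). Enzyme was incubated with a poly(rC)/oligo(rG13) template, radiolabeled GTP at 20 nM, and a range of inhibitor concentrations. IC50 was derived by nonlinear regression of the dose-response curves. The run was done once in quadruplicate, reported as means ± SEM.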

Data set [4] deals with Hepatitis C virus. The experiment in a line: Inhibition of Hepatitis C virus 1b J4 recombinant NS5B Cdelta 21 RNA dependent RNA polymerase overexpressed in Escherichia coli BL21 (DE3) assessed as [alpha-33P]UTP incorporation by RdRp primer-independent transcription assay. Also noted: species or system Hepatitis C virus subtype 1b. The method, boiled down:
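De novo (primer-independent) RdRp assay: 190 nM NS5BΔ21 (1b J4) with 86 nM HCV 3′ UTR template RNA, 0.5 mM each ATP/GTP/CTP, 10 μM UTP plus [α-³³P]UTP, in 20 mM Tris-HCl pH 7.5, 1 mM DTT, 5 mM MgCl₂, 20 mM NaCl. Incubated 2 h at room temperature, stopped with EDTA/tRNA, TCA-precipitated on filters, and scintillation-counted. Quadruplicate.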

The test system of data set [5] is MT4. The experiment in a line: Cytotoxicity against LTR-Luc transfected human MT4 cells […] after 3 days by ATPLite assay. It counts as cell-based. As to conditions: mt4, 72 h, 72 h.
Data set [6] concerns Hepatitis C virus. The data set can be described thus: Non competitive inhibition of Hepatitis C virus 1b J4 recombinant NS5B Cdelta 21 RNA dependent RNA polymerase overexpressed in Escherichia coli BL21 (DE3) in presence of radiolabeled 200 uM GTP.
The subject of data set [7] is Hepatitis C virus. The data set can be described thus: Antiviral activity against Hepatitis C virus 1b infected in human HuH7 cells assessed as inhibition of viral replication after 3 days by luciferase reporter assay. Format: functional, organism-based, Hepacivirus hominis, genotype 1b, Huh-7. As to conditions: huh-7. The method, boiled down: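 HCV 1b subgenomic luciferase reporter replicon (clone ET) cells, 2,500 per well, were exposed to a nine-point 1/4 dilution series for 3 days. Replication was read as luciferase activity. Values are means ± SD from 2 to 23 independent experiments run in quadruplicate.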

Data set [8] is described as follows: Cytotoxicity against CMV-Luc transfected human HuH7 cells after 5 days. Format: cell-based, Huh-7. As to conditions: huh-7, 120 h, 120 h.
The subject of data set [9] is Hepatitis C virus. The experiment in a line: Antiviral activity against Hepatitis C virus infected in cells assessed as log reduction in viral RNA level at 800 mg administered BID for 10 days. Format: functional, Hepacivirus hominis.
A short description of data set [10]: Cytotoxicity against human HepG2 cells after 72 hrs by resazurin assay. Format: cell-based. As to conditions: HepG2 cells. The method, boiled down:
(§1)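 Cells were tested against eight serial fourfold dilutions for 72 h, at 3,000 cells/well for HEK293T and 4,000 cells/well for HepG2. Viability was read by resazurin staining. Values are means ± SD from two to eight independent experiments in quadruplicate.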

The target of data set [11] is Translocator protein (Homo sapiens, UniProt P30536). The experiment in a line: Inhibition of peripheral benzodiazepine BZD receptor by radioligand binding assay. The method, boiled down:
(§2)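 Radioligand binding assays for the GABA-A central BZD receptor and the peripheral BZD receptor were run as a single experiment in duplicate.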

Data set [12] deals with Hepatitis C virus. The experiment in a line: Ratio of EC50 for Hepatitis C virus 796 infected in HuH7 cells to EC50 for Hepatitis C virus 796 harboring NNI M423T mutant site in NS5B infected in HuH7 cells. Format: functional, Hepacivirus hominis, Huh-7. The method, boiled down:
(§3)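 NS5B NNI-site mutations were introduced into the genotype 1b ET subgenomic luciferase replicon by site-directed mutagenesis. RNA was made by in vitro transcription and tested in a transient-replication assay.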

In data set [13] the test system is Hepatitis C virus. The data set can be described thus: Ratio of EC50 for Hepatitis C virus 796 infected in HuH7 cells to EC50 for Hepatitis C virus 796 harboring NNI P495L mutant site in NS5B infected in HuH7 cells. It counts as functional, Hepacivirus hominis, Huh-7. The method, boiled down: as §3
Data set [14] has as its system Hepatitis C virus. The experiment in a line: Ratio of EC50 for Hepatitis C virus 796 infected in HuH7 cells to EC50 for Hepatitis C virus 796 harboring NNI M414Q mutant site in NS5B infected in HuH7 cells. It counts as functional, Hepacivirus hominis, Huh-7. The method, boiled down: as §3
For data set [15], the system named is Hepatitis C virus. The data set can be described thus: Ratio of EC50 for Hepatitis C virus 796 infected in HuH7 cells to EC50 for Hepatitis C virus 796 harboring NNI H95R mutant site in NS5B infected in HuH7 cells. Format: functional, Hepacivirus hominis, Huh-7. The method, boiled down: as §3
The test system of data set [16] is Hepatitis C virus. The data set can be described thus: Ratio of EC50 for Hepatitis C virus 796 infected in HuH7 cells to EC50 for Hepatitis C virus 796 harboring NNI Y448A mutant site in NS5B infected in HuH7 cells. It counts as functional, Hepacivirus hominis, Huh-7. The method, boiled down: as §3
Data set [17] relates to Hepatitis C virus. The data set can be described thus: Ratio of EC50 for Hepatitis C virus 796 infected in HuH7 cells to EC50 for Hepatitis C virus 796 harboring NNI C316Y mutant site in NS5B infected in HuH7 cells. Format: functional, Hepacivirus hominis, Huh-7. The method, boiled down:
as §3

Data set [18] can be described thus: Inhibition of Gamma-aminobutyric acid type-A (GABAA) receptor by radioligand binding assay. The method, boiled down:
as §2

Data set [19] is described as follows: Cytotoxicity against human MT4 cells after 3 days by ATPLite assay. It counts as cell-based. As to conditions: MT4 cells. The method, boiled down:
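MT4 cells, 5,000 per well, were incubated 3 days at 37°C with eight serial fourfold compound dilutions. Cytotoxicity was read as intracellular ATP by ATPlite 1step luminescence. Values are means ± SD from two to eight independent experiments in quadruplicate.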

The nature of data set [20]: Cytotoxicity against human HEK293T cells after 72 hrs by resazurin assay. Format: cell-based, HEK-293T. The method, boiled down: as §1
Data set [21] is described as follows: Cytotoxicity against human HuH7 cells after 5 days by resazurin assay. Format: cell-based, Huh-7. As to conditions: HuH7 cells. The method, boiled down:
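Subconfluent HCV 1b subgenomic replicon cells, 500 per well and grown without G418, were incubated for 5 days with eight serial fourfold compound dilutions. Viability was read by resazurin. Values are means ± SD from two to eight independent experiments in quadruplicate.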

Sequence of Translocator protein (P30536 whole entry): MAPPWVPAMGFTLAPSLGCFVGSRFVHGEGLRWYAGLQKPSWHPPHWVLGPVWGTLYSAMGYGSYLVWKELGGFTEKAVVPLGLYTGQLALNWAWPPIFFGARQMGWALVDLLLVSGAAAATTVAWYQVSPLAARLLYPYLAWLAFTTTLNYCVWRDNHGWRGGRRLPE

As for `[N-]=[N+]=N[C@]1(CO)O[C@@H](n2ccc(N)nc2=O)[C@H](O)[C@@H]1O` [4'-AZIDOCYTIDINE], in [1], the FC is listed as 3.7.

Regarding `CC(=O)N1c2ccccc2NC2=C(C(=O)CC(C)(C)C2)C1c1ccc(OCc2ccccc2)c(Cl)c1` (single isomer, unassigned; 4a), the IC50 was 1 µM in data set [2], 1 µM in data set [3], 0.9 µM in [4] and 1.3 µM in [6]. Also, the CC50 in [5] is 16.4 µM; in [8], greater than 32 µM. Moreover, the EC50 in [7] was 1.9 µM.

As to `CC1CCC(C(=O)N(c2cc(-c3ccccc3)sc2C(=O)[O-])C2CCC(O)CC2)CC1.[Na+]` (stereo unspecified) [VCH-759], in [9], the FC came out at 2.5.

For `CC(=O)N1c2cccc(O)c2NC2=C(C(=O)CC(C)(C)C2)C1c1ccc(OCc2ccccc2)cc1Cl` (single isomer, unassigned; 7a), the IC50 in [2] is 0.05 µM; in data set [11] it was greater than 30 µM; in data set [4], 0.05 µM; in data set [18], greater than 30 µM. The results for the CC50 at 72 h in [10], in [19] and in data set [20] were 31.2 µM, 56.5 µM and greater than 25 µM, respectively. For the same compound, the CC50 came to 16.2 µM in data set [5] and 12.8 µM in data set [8]. Also, the “fold change (FC)” value in data set [12], in [13], in data set [14], in [15], in [16] and in [17] was 10 each time. The EC50 in [7] stood at 1.2 µM. In data set [21], this compound registered a CC50 at 120 h of 46.2 µM.
